The results in this text go back to ChEMBL document CHEMBL1129795, “2-Azetidinone cholesterol absorption inhibitors: structure-activity relationships on the heterocyclic nucleus” (1996).

For assay [1], the system named is Cricetinae gen. sp. As to the kind of experiment: In vivo for cholesterol absorption inhibitory activity using 7-day cholesterol-fed hamster model (expressed as percent change in cholesteryl esters at 50 mg/kg/day). The class given is functional, Cricetulus griseus. In outline:
(§1)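 Hamsters were fed a high-cholesterol diet for 7 days and gavaged once daily with compound in 0.2 mL corn oil. On the last day, animals were sacrificed and hepatic and serum lipids were determined. Results are given as percent change in hepatic cholesteryl ester or serum cholesterol concentration versus diet-fed controls gavaged with corn oil without drug.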

For assay [2], the system named is Cricetinae gen. sp. As to the kind of experiment: In vivo cholesterol absorption inhibitory activity using 7-day cholesterol-fed hamster model (expressed as percent change in serum cholesterol at 50 mg/kg/day). The class given is functional, Cricetulus griseus. In outline: as §1
The target in assay [3] is T1, Sterol O-acyltransferase 1 (Rattus norvegicus) (UniProt O70536).
T1 sequence (whole entry): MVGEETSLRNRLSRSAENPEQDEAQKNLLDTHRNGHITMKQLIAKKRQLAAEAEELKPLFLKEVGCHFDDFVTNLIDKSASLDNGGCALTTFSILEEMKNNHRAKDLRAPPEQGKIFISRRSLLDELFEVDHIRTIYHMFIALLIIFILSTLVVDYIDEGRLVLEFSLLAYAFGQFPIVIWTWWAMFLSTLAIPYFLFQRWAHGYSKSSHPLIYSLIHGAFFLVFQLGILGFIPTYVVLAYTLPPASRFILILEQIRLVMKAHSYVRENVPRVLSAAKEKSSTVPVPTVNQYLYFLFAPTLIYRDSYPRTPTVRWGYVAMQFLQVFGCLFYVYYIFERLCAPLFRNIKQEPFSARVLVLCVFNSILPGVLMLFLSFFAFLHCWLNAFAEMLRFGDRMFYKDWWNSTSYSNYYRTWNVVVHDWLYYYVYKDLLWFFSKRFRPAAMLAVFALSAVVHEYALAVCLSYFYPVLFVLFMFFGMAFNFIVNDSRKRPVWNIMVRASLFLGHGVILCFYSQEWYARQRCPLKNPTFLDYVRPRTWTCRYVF
As to the kind of experiment: In vitro for inhibitory activity against Acyl coenzyme A:cholesterol acyltransferase 1 from rat liver microsomes at 50 uM. In outline:
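Rat liver microsomes were used to measure ACAT activity as the formation of cholesteryl [3H]oleate from cholesterol and [3H]oleoyl CoA. Results are given as percent inhibition at a single concentration.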

Assay [4] has as its system Cricetinae gen. sp. As to the kind of experiment: Compound was tested in vivo for Cholesterol absorption inhibitory activity by using 7-day cholesterol-fed hamster model.(change in serum cholesterol( tested at 50 mg/kg/day). It counts as functional. In outline:
as §1

Assay [5] deals with Cricetinae gen. sp. As to the kind of experiment: Compound was tested in vivo for Cholesterol absorption inhibitory activity by using 7-day cholesterol-fed hamster model.(change in % change in cholesteryl esters(tested at 50 mg/kg/day). The class given is functional, Cricetulus griseus. An outline of the steps: as §1

Broadly, the inhibition is the change of the read-out against control, counted positive when it falls. In the case of `COc1ccc(N2C(=O)[C@H](CCCc3ccccc3)[C@H]2c2ccccc2)cc1`, the Change in the assay with Cricetinae gen. sp. [1] was -15%; in the assay on Cricetinae gen. sp. [2] it was -6%. Moreover, the inhibition in assay [3] amounted to 22%.

As for `COc1ccc(N2C(=O)[C@@H](CCCc3ccccc3)[C@H]2c2ccc(O)cc2)cc1`, the Change with Cricetinae gen. sp. [1] was -75%; in the assay on Cricetinae gen. sp. [2], -31%. Besides, the inhibition in assay [3] is 20%.

Turning to `COc1ccc(N2C(=O)[C@H](CCCc3ccccc3)[C@H]2c2ccc(CO)cc2)cc1`, the Change in the assay with Cricetinae gen. sp. [1] is -46%; with Cricetinae gen. sp. [2], -21%. Further, in assay [3], the inhibition was -6%.

For the compound `COc1ccc(N2C(=O)[C@H](CCCc3ccccc3)[C@H]2c2ccc(OC)c(OC)c2)cc1`, the Change in the assay with Cricetinae gen. sp. [1] is listed as -33%; in the assay with Cricetinae gen. sp. [2], -11%. Besides, the inhibition in assay [3] came to 53%.

On to `CCOc1ccc([C@@H]2[C@@H](CCCc3ccccc3)C(=O)N2c2ccc(OC)cc2)cc1`, for which the values for the Change in the assay on Cricetinae gen. sp. [1] and with Cricetinae gen. sp. [2] were -98% and -52%, respectively. Further, the inhibition in assay [3] was 68%.

As for `CCC(=O)Oc1ccc(N2C(=O)[C@H](CCCc3ccccc3)[C@H]2c2ccc(OC)cc2)cc1`, the figures for the Change in the assay on Cricetinae gen. sp. [4] and in the assay on Cricetinae gen. sp. [5] were -22% and -54%, respectively.

Regarding `COc1ccc(N2C(=O)[C@H](CCCc3ccccc3)[C@H]2c2ccc(O)cc2)cc1`, the Change with Cricetinae gen. sp. [1] is recorded as -48%; with Cricetinae gen. sp. [2], -16%. In addition, the inhibition in assay [3] came to 8%.

Take `COc1ccc(N2C(=O)[C@H](CCCc3ccccc3)[C@H]2c2ccc(O)c(O)c2)cc1`: the Change in the assay on Cricetinae gen. sp. [4] is 0%.

With `COc1ccc(N2C(=O)[C@@H](CCCc3ccccc3)[C@H]2c2cccc(OC)c2)cc1`, the Change with Cricetinae gen. sp. [1] is given as -54%; in the assay on Cricetinae gen. sp. [2], -19%. Also, the inhibition in assay [3] is 39%.

`CCCCCCCCCC[C@H]1C(=O)N(c2ccc(OC)cc2)[C@@H]1c1ccc(OC)cc1`: the Change with Cricetinae gen. sp. [4] is reported as 0%; with Cricetinae gen. sp. [5], -18%.

`CCOc1ccc([C@@H]2[C@H](CCCc3ccccc3)C(=O)N2c2ccc(OC)cc2)cc1`: the Change is listed as -93% in the assay on Cricetinae gen. sp. [1] and -48% with Cricetinae gen. sp. [2]. For the same compound, in assay [3], the inhibition is 79%.

Take `COc1ccc(N2C(=O)[C@H](CCCc3ccccc3)[C@H]2c2ccc(OC(C)C)cc2)cc1`: the Change in the assay with Cricetinae gen. sp. [1] was -94%; in the assay with Cricetinae gen. sp. [2] it was -38%. Further, in assay [3], the inhibition turned out to be 59%.

`COc1ccc(N2C(=O)[C@H](CCCc3ccccc3)[C@H]2c2ccc(C)cc2)cc1`: the Change in the assay on Cricetinae gen. sp. [1] is recorded as -21%; with Cricetinae gen. sp. [2], -20%. The inhibition in assay [3] amounted to 18%.

Turning to `COc1ccc(N2C(=O)[C@@H](CCCc3ccccc3)[C@H]2c2ccc(S)cc2)cc1`, the Change in the assay on Cricetinae gen. sp. [1] is on record as 0%; in the assay on Cricetinae gen. sp. [2], -19%.

For `COc1ccc([C@@H]2[C@@H](CCCc3ccccc3)C(=O)N2c2ccc(Cl)cc2)cc1`, the Change is reported as -93% with Cricetinae gen. sp. [1] and -44% in the assay on Cricetinae gen. sp. [2].

On to `COc1ccc([C@@H]2[C@@H](CCCc3ccccc3)C(=O)N2c2ccc(C)cc2)cc1`, for which the figures for the Change in the assay on Cricetinae gen. sp. [1] and in the assay on Cricetinae gen. sp. [2] were -90% and -38%, respectively.

Regarding `COc1ccc(N2C(=O)[C@@H](CCCc3ccccc3)[C@H]2c2ccc(OC(C)C)cc2)cc1`, the Change in the assay on Cricetinae gen. sp. [1] was -78%; in the assay with Cricetinae gen. sp. [2], -28%.

Turning to `COc1ccc([C@@H]2[C@H](CCCCCc3ccccc3)C(=O)N2c2ccc(OC)cc2)cc1`, the Change in the assay with Cricetinae gen. sp. [1] is given as -70%; in the assay with Cricetinae gen. sp. [2], -24%.

On to `COc1ccc(N2C(=O)[C@H](CCCc3ccccc3)[C@H]2c2cccc(OC)c2)cc1`, for which the Change in the assay on Cricetinae gen. sp. [1] is listed as -24%; in the assay with Cricetinae gen. sp. [2], -17%. Besides, the inhibition in assay [3] is 21%.

As to `COc1ccc([C@H]2N(c3ccccc3)C(=O)[C@]2(F)CCCc2ccccc2)cc1`, the Change in the assay on Cricetinae gen. sp. [1] was -17%; with Cricetinae gen. sp. [2], -10%.

Take `COc1ccc(CN2C(=O)[C@H](CCCc3ccccc3)[C@H]2c2ccc(OC)cc2)cc1`: the Change in the assay on Cricetinae gen. sp. [1] was -26%; with Cricetinae gen. sp. [2], 0%.

On to `COc1ccc([C@@H]2[C@@H](CCCc3ccccc3)C(=O)N2c2ccc(C(C)=O)cc2)cc1`, for which the Change is reported as -90% in the assay on Cricetinae gen. sp. [1] and -40% in the assay with Cricetinae gen. sp. [2].

With `COc1ccc([C@@H]2[C@H](CCCC3CCCCC3)C(=O)N2c2ccc(OC)cc2)cc1`, the Change in the assay with Cricetinae gen. sp. [1] is listed as -28%; with Cricetinae gen. sp. [2], 12%.

For `COc1ccc(N2C(=O)[C@H](CCCc3ccccc3)[C@H]2c2ccc(N)cc2)cc1`, the Change with Cricetinae gen. sp. [1] and with Cricetinae gen. sp. [2] was 0% each time. Also, in assay [3], the inhibition came out at 63%.

Take `CCCCOc1ccc([C@@H]2[C@@H](CCCc3ccccc3)C(=O)N2c2ccc(OC)cc2)cc1`: the Change is reported as -64% in the assay with Cricetinae gen. sp. [1] and -34% in the assay on Cricetinae gen. sp. [2].

`COc1ccc([C@@H]2[C@@H](CCCc3ccccc3)C(=O)N2C23C[C@H]4C[C@@H](C2)C[C@@H](C3)C4)cc1`: the Change in the assay on Cricetinae gen. sp. [1] and in the assay with Cricetinae gen. sp. [2] was 0% each time.

For the compound `COc1ccc(N2C(=O)[C@H](CCCc3ccccc3)[C@H]2c2ccc(SC)cc2)cc1`, the Change in the assay with Cricetinae gen. sp. [1] and in the assay on Cricetinae gen. sp. [2] was 0% each time.

Turning to `COc1ccc([C@H]2N(c3ccc(OC)cc3)C(=O)[C@@]2(Cc2ccccc2)c2ccccc2)cc1`, the Change in the assay with Cricetinae gen. sp. [1] and in the assay with Cricetinae gen. sp. [2] was 16% each time.

With `COc1ccc([C@@H]2[C@@H](CCCc3ccccc3)C(=O)N2c2ccc([S+](C)[O-])cc2)cc1` (some centres not stated), the figures for the Change in the assay with Cricetinae gen. sp. [1] and in the assay with Cricetinae gen. sp. [2] were 0% and -11%, respectively.

For `COc1ccc([C@H]2N(c3ccc(OC)cc3)C(=O)[C@]2(C)CCCc2ccccc2)cc1`, the Change in the assay on Cricetinae gen. sp. [1] is on record as 21%; in the assay on Cricetinae gen. sp. [2], 0%.

Take `COc1ccc(N2C(=O)[C@@H](CCCc3ccccc3)[C@H]2c2ccccc2)cc1`: the Change with Cricetinae gen. sp. [1] and with Cricetinae gen. sp. [2] was 0% in each case.

As for `COc1ccc([C@@H]2[C@@H](CCCc3ccccc3)C(=O)N2C(C)C)cc1`, the values for the Change in the assay with Cricetinae gen. sp. [1] and in the assay on Cricetinae gen. sp. [2] were -30% and -16%, respectively.

`COc1ccc([C@@H]2[C@@H](CCCC3CCCCC3)C(=O)N2c2ccc(OC)cc2)cc1`: the Change in the assay on Cricetinae gen. sp. [1] is -47%; with Cricetinae gen. sp. [2] it was -23%.

As for `COc1ccc(N2C(=O)[C@@H](CCCc3ccccc3)[C@H]2c2ccc3c(c2)OCO3)cc1`, the Change in the assay on Cricetinae gen. sp. [1] and in the assay with Cricetinae gen. sp. [2] was 0% each time.

Turning to `COc1ccc([C@@H]2[C@H](CCc3ccccc3)C(=O)N2c2ccc(OC)cc2)cc1`, the Change is recorded as -19% in the assay on Cricetinae gen. sp. [1] and 0% with Cricetinae gen. sp. [2].

On to `COc1ccc([C@@H]2[C@@H](CCCc3ccccc3)C(=O)N2c2ccc(C)c(C)c2)cc1`, for which the Change is recorded as -39% with Cricetinae gen. sp. [1] and -21% with Cricetinae gen. sp. [2].

Take `CCCCOc1ccc([C@@H]2[C@H](CCCc3ccccc3)C(=O)N2c2ccc(OC)cc2)cc1`: the Change was -70% in the assay on Cricetinae gen. sp. [1] and -15% in the assay with Cricetinae gen. sp. [2].

As for `COc1ccc([C@@H]2[C@@H](CCCc3ccccc3)C(=S)N2c2ccc(OC)cc2)cc1`, the Change was -23% with Cricetinae gen. sp. [1] and 0% in the assay on Cricetinae gen. sp. [2].

For the compound `CCCCCCCCCC[C@@H]1C(=O)N(c2ccc(OC)cc2)[C@@H]1c1ccc(OC)cc1`, the Change is on record as 0% in the assay with Cricetinae gen. sp. [4] and -15% in the assay on Cricetinae gen. sp. [5].

As to `COc1ccc(N2C(=O)[C@H](CCCc3ccccc3)[C@H]2c2ccc([N+](=O)[O-])cc2)cc1`, the Change in the assay on Cricetinae gen. sp. [1] is 0%; with Cricetinae gen. sp. [2], -11%. For the same compound, the inhibition in assay [3] worked out at 21%.

For the compound `COc1ccc(N2C(=O)[C@H](CCCc3ccccc3)[C@H]2c2ccc(OC)cc2OC)cc1`, the Change is listed as -78% in the assay with Cricetinae gen. sp. [1] and -26% in the assay with Cricetinae gen. sp. [2].

Take `COc1ccc([C@@H]2[C@@H](CCCc3ccccc3)C(=O)N2c2ccccc2OC)cc1`: the Change in the assay with Cricetinae gen. sp. [1] is reported as -87%; with Cricetinae gen. sp. [2] it was -49%.

Consider `COc1ccc(N2C(=O)[C@H](CCCc3ccccc3)[C@H]2c2ccc(F)cc2)cc1`, for which the Change in the assay on Cricetinae gen. sp. [1] amounted to 12%; in the assay with Cricetinae gen. sp. [2] it was 0%.

Consider `COc1ccc([C@@H]2[C@@H](CCCc3ccccc3)C(=O)N2C2CCCCC2)cc1`, for which the Change with Cricetinae gen. sp. [1] and with Cricetinae gen. sp. [2] was 0% in each case.

Take `COc1ccc(N2C(=O)[C@H](CCCc3ccccc3)[C@H]2c2ccc([S+](C)[O-])cc2)cc1` (some centres not stated): the values for the Change with Cricetinae gen. sp. [1] and with Cricetinae gen. sp. [2] were -32% and -17%, respectively.
